Test results as given in PubChem BioAssay.
The source made the active and inactive calls.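 Rule for the calls, unless noted: active = viability at or below 30% in both replicate assays; inconclusive = viability at or below 30% in just one of the two assays; inactive = the rest.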

Assays:
[1] = reduced viability of SK-BR-3 breast cancer cells – cell-based, 24 h, human, pilot screen (AID 572;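 active = viability at or below 10% of carrier control in both of two separate runs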;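 note: compound exposure lasted between 18 and 24 h rather than exactly 24 h; 100% = carrier-treated control wells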); settings: SK-BR-3 viability, CellTiter-Glo luminescence, at 10 µM, stronger effect = lower value
[2] = HUVEC growth inhibition – cell-based, human, primary screen (AID 575); settings: HUVEC proliferation, CellTiter-Glo luminescence, 72 h; at 10 µM; stronger effect = lower value;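 note: 100% = median of untreated cell wells with 0.1% DMSO on each plate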
Summary of the method: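 Assay system: Primary human umbilical vein endothelial cells | Quantity: 1250 cells per well | Medium: Supplemented EBM, 2% fetal bovine serum | Detection: CellTiter-Glo luminescence measuring cellular ATP | Read-out: % viability vs DMSO wells | Plate: Collagen-coated 384-well format | Times: 72 h exposure, 37 °C, 5% CO2, 30 min RT equilibration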

[3] = H69AR cell proliferation blockers – human, duplicate replicates, primary screen (AID 580;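 active = viability at or under a set limit in both replicates, limit being median viability minus 3 SD, cut at about 48% in these data, passing the limit was not always enough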;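 note: 100% = mean luminescence of untreated wells and 0% = no signal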); settings: H69AR lung tumor cells viability, ATP luminescence, 72 h; at 10 µM; stronger effect = lower value
[4] = MRP1 drug-resistance reversers in H69AR cells – cell-based, doxorubicin co-treatment, pilot screen (AID 601;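 active = viability loss from added drug above about 55%, and viability with drug at most 40%, in both replicates, limit read from the data, passing the limit was not always enough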); settings: CellTiter-Glo, 72 h, at 10 µM; for differential viability (reversal): stronger effect = higher value
[5] = yeast transport mutant growth inhibition pilot in 384-well plates, post-Golgi transport modulator project (AID 636; in the data active = inhibition above about 31%); settings: absorbance 615 nm, about 18 h, stronger effect = higher value
[6] = growth suppression of yeast trafficking mutant, preliminary HTS, modulators of trafficking downstream of Golgi apparatus project, 1536-format plate, OD 615 nm (AID 637; in the data active = inhibition above about 30%); settings: yeast transport mutant growth, absorbance 615 nm, 18 h; stronger effect = higher value
[7] = H69AR cells + 2 uM doxorubicin, measured here: viability with 2 uM doxorubicin, stronger effect = lower value
[8] = H69AR cells, compound alone cytotoxicity

Compound | viability [1] | viability [2] | viability [3] | differential viability (reversal) ([4]; H69AR cells + 2 uM doxorubicin) | viability [4, 7] | viability [4, 8] | inhibition [5] | inhibition [6]
CC(=O)OCC(=O)[C@@]1(O)CC[C@H]2[C@@H]3CCC4=CC(=O)CC[C@]4(C)[C@H]3C(=O)C[C@@]21C | 108% (inactive) | 95.9% (inactive) | 104% (inactive) | 8.62% (inactive) | 95.2% | 104% | -4.55% (inactive) | -1.33% (inactive)
CCCCSc1nnc([C@H](C)NC(=O)OC(C)(C)C)o1 | 97% (inactive) | 102% (inactive) | 90.3% (inactive) | -10.7% (inactive) | 101% | 90.3% | 0.14% (inactive) | 22.6% (inactive)
CCCCCCn1c(CN2CCCC(C)C2)nc2c1c(=O)n(C)c(=O)n2C (stereo not drawn) | 57% (inactive) | 111% (inactive) | 101% (inactive) | 7.51% (inactive) | 93.1% | 101% | -7.12% (inactive) | 2.36% (inactive)
CCOC(=O)C(C)C1(O)c2ccccc2-c2ncccc21 (stereo not drawn) | 91% (inactive) | 98.6% (inactive) | 102% (inactive) | 13% (inactive) | 88.6% | 102% | -5.81% (inactive) | 1.27% (inactive)
CC1(C)CC(=O)C(CC(=O)NC(=O)NCc2ccccc2)=C(O)C1 | 114% (inactive) | 81.9% (inactive) | 105% (inactive) | 9.89% (inactive) | 94.7% | 105% | -4.52% (inactive) | -10% (inactive)
c1ccc(OCc2nc(-c3ccccc3)no2)cc1 | 98% (inactive) | 92.5% (inactive) | 93.5% (inactive) | 3.62% (inactive) | 89.9% | 93.5% | 0.14% (inactive) | 29.5% (inactive)
CCCC(CCC)C(=O)NCCN1CCOCC1 | 118% (inactive) | 85% (inactive) | 96.8% (inactive) | 10.2% (inactive) | 86.6% | 96.8% | -2.34% (inactive) | 4.92% (inactive)
Cc1ccc(Cl)c(Nc2ccccc2C(=O)O)c1Cl | 135% (inactive) | 47.9% (inactive) | 91.3% (inactive) | -6.54% (inactive) | 97.9% | 91.3% | -0.78% (inactive) | 4.67% (inactive)
CC(C)Cc1ccc(C(C)C(=O)O)cc1 (stereo not drawn) | 99% (inactive) | 84.3% (inactive) | 97.8% (inactive) | 5.44% (inactive) | 92.3% | 97.8% | -1.95% (inactive) | 7.17% (inactive)
COCCn1nnnc1C(c1cc2ccc(OC)cc2[nH]c1=O)N1CCc2ccccc2C1 (stereo not drawn) | 89% (inactive) | 90.4% (inactive) | 85.6% (inactive) | -13.3% (inactive) | 98.9% | 85.6% | -1.64% (inactive) | 4.52% (inactive)
CCC1Oc2ccc(C)cc2N(CC(=O)NCCCN2CCCCC2CC)C1=O (stereo not drawn) | 99% (inactive) | 83.7% (inactive) | 87.5% (inactive) | -6.5% (inactive) | 93.9% | 87.5% | -0.78% (inactive) | -0.66% (inactive)
Cc1cc(NC(=O)C(C)(C)C)no1 | 82% (inactive) | 92.7% (inactive) | 99.2% (inactive) | 16% (inactive) | 83.3% | 99.2% | -1.2% (inactive) | -0.73% (inactive)
CCC(=O)Nc1nn(C)c2nc3c(C)cccc3cc12 | 92% (inactive) | 105% (inactive) | 104% (inactive) | 17.2% (inactive) | 86.4% | 104% | -3.47% (inactive) | -4.18% (inactive)
Cc1ccc2c(c1)C(N1CCCC1=O)CC(c1ccco1)N2 (stereo not drawn) | 108% (inactive) | 74.7% (inactive) | 68.7% (inactive) | 2.15% (inactive) | 66.6% | 68.7% | -5.6% (inactive) | -6.51% (inactive)
O=C(CSc1nc2ccccc2[nH]1)N1CCCCC1 | 106% (inactive) | 102% (inactive) | 92.9% (inactive) | 8.96% (inactive) | 83.9% | 92.9% | -6.44% (inactive) | 5.09% (inactive)
Cn1c(=O)[nH]c(=O)c2c1nc(Br)n2Cc1ccccc1F | 116% (inactive) | 78% (inactive) | 86.9% (inactive) | 16.6% (inactive) | 70.2% | 86.9% | 3.15% (inactive) | 3.87% (inactive)
Cc1nnc(N(C)C(=O)Cc2ccc3c(c2)OCO3)s1 | 94% (inactive) | 92.6% (inactive) | 94.6% (inactive) | 5.27% (inactive) | 89.3% | 94.6% | 2.47% (inactive) | 8.71% (inactive)
CCN(CC(=O)Nc1ccc2c(c1)OCCO2)Cc1cc(=O)oc2cc(C)c(C)cc12 | 93% (inactive) | 82.2% (inactive) | 73.8% (inactive) | 5.8% (inactive) | 68% | 73.8% | -5.75% (inactive) | 3.09% (inactive)
COC(=O)CC(C(=O)Nc1cc(C(=O)OC)cc(C(=O)OC)c1)N1CCN(C)CC1 (stereo not drawn) | 132% (inactive) | 99.5% (inactive) | 95.6% (inactive) | 5.77% (inactive) | 89.8% | 95.6% | -5.62% (inactive) | -7.9% (inactive)
CN(C)c1nc(Oc2ccc(N)cc2)nc(N(C)C)n1 | 97% (inactive) | 86.2% (inactive) | 90.1% (inactive) | -6.47% (inactive) | 96.6% | 90.1% | -7.73% (inactive) | -2% (inactive)
O=C(Nc1nc(-c2ccccc2)cs1)C1CCCO1 (stereo not drawn) | 91% (inactive) | 101% (inactive) | 94.2% (inactive) | 10.9% (inactive) | 83.3% | 94.2% | -4.4% (inactive) | -2.18% (inactive)
O=C(NCCO)c1cc2ccccc2cc1O | 104% (inactive) | 110% (inactive) | 97% (inactive) | -17.9% (inactive) | 115% | 97% | -3.25% (inactive) | 4.43% (inactive)
CCCCCC#CCC#CCC#CCC#CCCCC(=O)O | 152% (inactive) | 66.2% (inactive) | 93.6% (inactive) | -0.29% (inactive) | 93.9% | 93.6% | 0.78% (inactive) | 8.33% (inactive)
Nn1c(SCC(=O)Nc2ccc(S(=O)(=O)N3CCCC3)cc2)nnc1C(F)(F)F | 110% (inactive) | 89.7% (inactive) | 90.8% (inactive) | -6.72% (inactive) | 97.6% | 90.8% | 0% (inactive) | 3.11% (inactive)
CC(C)CCNC(=O)C(C)N(Cc1ccc(F)cc1)C(=O)c1ccc(CN2CCCCC2)o1 (stereo not drawn) | 72% (inactive) | 108% (inactive) | 95.4% (inactive) | -0.095% (inactive) | 95.5% | 95.4% | -5.95% (inactive) | -2.91% (inactive)
COc1cc2c(cc1OC)C(/C(C#N)=N\O)=NC(C)(C)C2 | 86% (inactive) | 107% (inactive) | 100% (inactive) | 8.75% (inactive) | 91.6% | 100% | -8.77% (inactive) | 2% (inactive)
